Source: ChEMBL document CHEMBL1145127 (J Med Chem, 2003)

Columns and labels:
Rattus norvegicus [1] = organism: Rattus norvegicus; assay: Effective concentration against rat aortic smooth muscle cell; type: functional
Summary of the method: (§1)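 Rat aortic smooth muscle cells cultured in DMEM with 10% fetal calf serum at 37 °C, seeded at (2-5) × 10⁴ cells/well and used confluent after 3-5 days. Cells preincubated 30 min at 37 °C in PBS with inhibitor, then stimulated with atrial natriuretic factor (0.1 µM) 10 min. Intracellular cGMP extracted with 65% ethanol. Triplicate wells, DMSO ≤0.1%. EC50 taken as concentration giving half-maximal cGMP increase.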

[2] = target: cGMP-specific 3',5'-cyclic phosphodiesterase (Bos taurus, UniProt Q28156); assay: In vitro inhibitory activity against bovine phosphodiesterase 5
Rattus norvegicus [3] = organism: Rattus norvegicus; assay: Increased intracellular cGMP concentration in rat aortic smooth cells (RSMC) using atrial natriuretic factor; type: functional, cell-based; conditions: Aorta; summary of the method: as §1
[4] = target: cGMP-specific 3',5'-cyclic phosphodiesterase (Bos taurus) (UniProt Q28156); assay: Inhibition of bovine PDE5 (Phosphodiesterase 5); conditions: concentration not given here
Phosphodiesterase 3B = Phosphodiesterase 3B (Bos taurus, UniProt E1BN64); assay: Inhibition of bovine aorta PDE3 (Phosphodiesterase 3)
[5] = Half life in rat; type: ADME, organism-based; conditions: in vivo
Phosphodiesterase 1 = Phosphodiesterase 1 (Bos taurus, UniProt Q01061+P14100); assay: Inhibition of bovine aorta PDE1 (Phosphodiesterase 1); type: protein assay
Phosphodiesterase 6 = assay: Inhibition of bovine retina PDE6 (Phosphodiesterase 6); type: protein assay, Bos taurus
[6] = Oral bioavailability in rat was determined; type: ADME, organism-based; conditions: in vivo
[7] = The total clearance time in plasma in rat was determined; type: ADME, organism-based
[8] = target: cGMP-dependent 3',5'-cyclic phosphodiesterase (Homo sapiens, UniProt O00408); assay: Inhibition of Human recombinant PDE2 (Phosphodiesterase 2)
cGMP-dependent 3',5'-cyclic phosphodiesterase, sequence (O00408 whole entry): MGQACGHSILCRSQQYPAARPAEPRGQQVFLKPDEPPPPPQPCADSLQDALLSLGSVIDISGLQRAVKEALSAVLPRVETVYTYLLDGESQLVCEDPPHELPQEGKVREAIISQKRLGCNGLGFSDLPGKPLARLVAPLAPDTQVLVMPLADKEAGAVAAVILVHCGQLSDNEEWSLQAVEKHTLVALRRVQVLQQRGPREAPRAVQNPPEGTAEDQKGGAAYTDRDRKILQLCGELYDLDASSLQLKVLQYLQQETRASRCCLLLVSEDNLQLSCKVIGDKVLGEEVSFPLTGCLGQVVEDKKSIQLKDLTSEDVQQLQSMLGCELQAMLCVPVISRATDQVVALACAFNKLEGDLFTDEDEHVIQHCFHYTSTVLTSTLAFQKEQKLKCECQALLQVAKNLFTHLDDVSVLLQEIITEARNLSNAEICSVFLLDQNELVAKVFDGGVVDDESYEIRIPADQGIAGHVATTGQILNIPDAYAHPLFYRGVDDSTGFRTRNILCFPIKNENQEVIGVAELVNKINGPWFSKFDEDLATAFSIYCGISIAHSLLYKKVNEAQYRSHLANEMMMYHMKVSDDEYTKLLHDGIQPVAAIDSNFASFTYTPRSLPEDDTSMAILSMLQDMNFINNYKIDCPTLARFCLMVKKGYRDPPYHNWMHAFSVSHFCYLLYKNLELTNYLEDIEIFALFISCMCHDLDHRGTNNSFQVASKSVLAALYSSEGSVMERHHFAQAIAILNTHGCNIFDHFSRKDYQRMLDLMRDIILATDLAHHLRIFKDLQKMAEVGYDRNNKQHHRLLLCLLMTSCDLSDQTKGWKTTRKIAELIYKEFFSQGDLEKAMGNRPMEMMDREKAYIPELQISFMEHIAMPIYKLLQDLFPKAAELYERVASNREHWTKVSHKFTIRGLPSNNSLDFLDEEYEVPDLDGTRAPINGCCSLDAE

Phosphodiesterase 3B, sequence (E1BN64 whole entry): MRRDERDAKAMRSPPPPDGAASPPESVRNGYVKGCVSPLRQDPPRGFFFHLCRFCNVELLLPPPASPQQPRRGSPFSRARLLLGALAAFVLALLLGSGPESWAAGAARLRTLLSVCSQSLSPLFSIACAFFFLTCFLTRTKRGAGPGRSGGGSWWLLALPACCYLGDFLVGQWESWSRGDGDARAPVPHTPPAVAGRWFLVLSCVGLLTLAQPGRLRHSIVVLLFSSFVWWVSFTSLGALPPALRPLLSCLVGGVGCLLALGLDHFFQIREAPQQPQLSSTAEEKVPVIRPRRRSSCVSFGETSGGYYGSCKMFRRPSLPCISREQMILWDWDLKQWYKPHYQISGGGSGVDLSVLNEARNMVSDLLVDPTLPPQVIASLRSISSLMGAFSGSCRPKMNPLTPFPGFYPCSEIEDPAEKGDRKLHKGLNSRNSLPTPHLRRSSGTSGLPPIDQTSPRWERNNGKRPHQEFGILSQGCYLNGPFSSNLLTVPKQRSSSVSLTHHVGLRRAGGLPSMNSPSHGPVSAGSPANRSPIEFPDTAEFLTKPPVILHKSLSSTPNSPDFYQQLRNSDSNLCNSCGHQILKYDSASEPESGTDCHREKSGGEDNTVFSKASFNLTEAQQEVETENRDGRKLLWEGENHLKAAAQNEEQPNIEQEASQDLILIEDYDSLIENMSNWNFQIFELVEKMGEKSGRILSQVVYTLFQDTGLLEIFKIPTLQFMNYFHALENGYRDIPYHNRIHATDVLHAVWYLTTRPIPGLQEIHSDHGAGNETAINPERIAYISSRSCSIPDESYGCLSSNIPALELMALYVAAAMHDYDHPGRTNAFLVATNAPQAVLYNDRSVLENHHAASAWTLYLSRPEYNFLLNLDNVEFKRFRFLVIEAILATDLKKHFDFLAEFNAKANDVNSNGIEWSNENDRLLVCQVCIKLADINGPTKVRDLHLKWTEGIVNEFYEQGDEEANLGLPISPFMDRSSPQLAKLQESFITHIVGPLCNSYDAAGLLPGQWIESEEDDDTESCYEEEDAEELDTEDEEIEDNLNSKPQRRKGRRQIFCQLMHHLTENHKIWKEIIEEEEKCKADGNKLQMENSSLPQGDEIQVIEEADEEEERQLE

Compound	EC50 (Rattus norvegicus [1]; Rattus norvegicus) [nM]	IC50 [2] [nM]	further results
COc1ccc(C2c3[nH]c4ccccc4c3C[C@@H]3C(=O)N(Cc4ccccc4)C(=O)N23)cc1 (some centres not stated)	> 10000	18	
CN1CC(=O)N2[C@H](c3ccc4c(c3)OCO4)c3[nH]c4ccccc4c3C[C@@H]2C1=O (stereo in doubt)			EC50 (Rattus norvegicus [1]): 500 nM
COc1ccc([C@H]2c3[nH]c4ccccc4c3C[C@@H]3C(=O)N(Cc4ccccc4)CN23)cc1	> 10000	60	
CCCCN1C(=O)[C@H]2Cc3c([nH]c4ccccc34)C(c3ccc(OC)cc3)N2C1=O (some centres not stated)			EC50 (Rattus norvegicus [3]): 700 nM
CCCCN1CC(=O)N2C(c3ccc(OC)c(OC)c3)c3[nH]c4ccccc4c3C[C@@H]2C1=O (some centres not stated)			inhibition [4]: 62%
COc1ccc([C@@H]2c3[nH]c4ccccc4c3C[C@@H]3C(=O)N(CC4CC4)CC(=O)N23)cc1	500	6	
CCCCN1CC(=O)N2C(c3ccc(Cl)cc3)c3[nH]c4ccccc4c3C[C@@H]2C1=O (some centres not stated)	> 10000	15	
CCCCN1CC(=O)N2C(c3ccc(OC)cc3)c3[nH]c4ccccc4c3C[C@@H]2C1=O (some centres not stated)	> 10000	70	
CCCc1nn(C)c2c(=O)[nH]c(-c3cc(S(=O)(=O)N4CCN(C)CC4)ccc3OCC)nc12			IC50 (Phosphodiesterase 3B): 9200 nM
CCCCN1CC(=O)N2[C@H](c3ccc(OC)cc3)c3[nH]c4ccccc4c3C[C@@H]2C1=O	1500	5	
CCCCN1C[C@H]2Cc3c([nH]c4ccccc34)[C@@H](c3ccc(OC)cc3)N2C1		> 10000	
CCCCN1CC(=O)N2C(c3ccccc3)c3[nH]c4ccccc4c3C[C@@H]2C1=O (some centres not stated)	> 10000	91	
CN1CC(=O)N2[C@H](c3ccc4c(c3)OCO4)c3[nH]c4ccccc4c3C[C@@H]2C1=O (stereo in doubt; 12a)			IC50 (Phosphodiesterase 3B): > 10000 nM; half-life [5]: 2.4 h; IC50 (Phosphodiesterase 1): > 10000 nM; EC50 (Rattus norvegicus [1]): 150 nM; IC50 (Phosphodiesterase 6): 5100 nM; bioavailability [6]: 63%; clearance [7]: 5.1 mL/min/kg; IC50 [8]: > 10000 nM
COc1ccc(C2c3[nH]c4ccccc4c3C[C@@H]3C(=O)N(C)C(=O)N23)cc1 (some centres not stated)	1000	10	
CCCCN1CC(=O)N2C(c3ccc(C)cc3)c3[nH]c4ccccc4c3C[C@@H]2C1=O (some centres not stated)	350	26	
CCCCN1C(=O)C2Cc3c([nH]c4ccccc34)C(c3ccc(OC)cc3)N2C1=O (configuration not stated)	1000		
COc1ccc([C@@H]2c3[nH]c4ccccc4c3C[C@@H]3C(=O)N(C4CCCC4)CC(=O)N23)cc1	200	17	
CCCCN1CC(=O)N2C(c3ccc(C#N)cc3)c3[nH]c4ccccc4c3C[C@@H]2C1=O (some centres not stated)		758	

Further lines, with some results ahead:

EC50 (Rattus norvegicus [1]; Rattus norvegicus) [nM]	IC50 [2] [nM]	Compound	further results
3000	6	O=C1[C@H]2Cc3c([nH]c4ccccc34)C(c3ccc4c(c3)OCO4)N2C(=O)N1Cc1ccccc1 (some centres not stated)	
500		CCN1CC(=O)N2[C@H](c3ccc(OC)cc3)c3[nH]c4ccccc4c3C[C@@H]2C1=O	
	12	O=C1NCC(=O)N2[C@H](c3ccc4c(c3)OCO4)c3[nH]c4ccccc4c3C[C@H]12 (stereo in doubt) [NORTADALAFIL]	EC50 (Rattus norvegicus [1]): 600 nM
> 10000	60	CN1C[C@H]2Cc3c([nH]c4ccccc34)[C@@H](c3ccc4c(c3)OCO4)N2C1=O	
	5	CCCCN1CC(=O)N2[C@H](c3ccc4c(c3)OCO4)c3[nH]c4ccccc4c3C[C@@H]2C1=O (stereo in doubt)	EC50 (Rattus norvegicus [1]): 600 nM
600	23	Cc1ccc([C@@H]2c3[nH]c4ccccc4c3C[C@@H]3C(=O)N(CC4CC4)CC(=O)N23)cc1	
300	5	O=C1[C@H]2Cc3c([nH]c4ccccc34)[C@@H](c3ccc4c(c3)OCO4)N2C(=O)CN1C1CCCCC1	
200	41	COc1ccc([C@@H]2c3[nH]c4ccccc4c3C[C@@H]3C(=O)N(C)CC(=O)N23)cc1	
	8	CC(C)N1CC(=O)N2[C@H](c3ccc4c(c3)OCO4)c3[nH]c4ccccc4c3C[C@@H]2C1=O (stereo in doubt; 14)	EC50 (Rattus norvegicus [1]): 150 nM
3500	138	CCCCN1CC(=O)N2C(c3ccc4c(c3)OCO4)c3[nH]c4ccccc4c3C[C@@H]2C1=O (single isomer, unassigned)	
300	11	O=C1NCC(=O)N2[C@H](c3ccc4c(c3)OCO4)c3[nH]c4ccccc4c3C[C@H]12 (stereo in doubt; 16) [NORTADALAFIL]	
1000	3	CCCCN1CC(=O)N2[C@H](c3ccc4c(c3)OCO4)c3[nH]c4ccccc4c3C[C@@H]2C1=O (stereo in doubt; 13)	
800	3	O=C1[C@H]2Cc3c([nH]c4ccccc34)[C@@H](c3ccc4c(c3)OCO4)N2C(=O)CN1Cc1ccccc1	
	6	CC(C)N1CC(=O)N2[C@H](c3ccc4c(c3)OCO4)c3[nH]c4ccccc4c3C[C@@H]2C1=O (stereo in doubt)	EC50 (Rattus norvegicus [1]): 500 nM
